Series [1] concerns the target T1, AChE (Electrophorus electricus, UniProt O42275). The series is described as follows: biochemical. Further details: species or system Electric Eel. As to conditions: for inhibition at 50 µM: 0.25 h, read-out: Inhibition ratios for AChE.
The target in another series is BChE (Equus caballus, UniProt P81908). Kind of series: BChE inhibition, modified Ellman method. Format: biochemical, equine. As to conditions: for inhibition at 50 µM: 0.25 h, read-out: Inhibition ratios for BChE. In general terms: DTNB colorimetry detects thiols as they appear.
Chain of BChE (P81908 whole entry): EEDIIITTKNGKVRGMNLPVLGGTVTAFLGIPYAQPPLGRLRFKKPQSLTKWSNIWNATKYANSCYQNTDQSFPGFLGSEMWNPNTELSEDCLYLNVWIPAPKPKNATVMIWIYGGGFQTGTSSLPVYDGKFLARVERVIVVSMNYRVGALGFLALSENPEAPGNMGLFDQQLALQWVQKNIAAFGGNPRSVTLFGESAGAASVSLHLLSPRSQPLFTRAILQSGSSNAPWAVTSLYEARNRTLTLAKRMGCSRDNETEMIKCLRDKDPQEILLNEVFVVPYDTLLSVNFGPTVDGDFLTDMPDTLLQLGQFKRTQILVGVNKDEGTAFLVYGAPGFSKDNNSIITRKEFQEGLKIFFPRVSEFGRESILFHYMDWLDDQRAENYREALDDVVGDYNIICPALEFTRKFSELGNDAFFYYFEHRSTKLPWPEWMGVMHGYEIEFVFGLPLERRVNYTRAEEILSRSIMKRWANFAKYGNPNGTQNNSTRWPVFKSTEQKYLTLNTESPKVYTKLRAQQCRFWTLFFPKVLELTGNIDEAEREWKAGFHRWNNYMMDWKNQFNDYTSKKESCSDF
The next series relates to HepG-2 cells. The series is described as follows: MTT assay of HepG-2 cell viability. Format: cell-based, human. As to conditions: for Inhibition ratios for HepG-2 cell viability: 10 μmol/L compound, 48 h, mean of three independent experiments; for Effect on HepG-2 cell viability (in words): 10 μmol/L. The procedure, abridged: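 HepG-2 cells were kept at 37 °C under 5% CO2 and seeded at 5×10^3 cells/well. After 12 h, test compound was added at 10 µmol/L for 48 h. Viability was read by MTT conversion to purple formazan, and the inhibition rate was calculated against untreated cells set as 100%.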

Series [2] in a line: Metal-chelating study by UV-Vis spectrometry. It is filed as physicochemical. The procedure, abridged: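 Test compound (20 μmol/L final) was incubated in water for 30 min at room temperature, alone or with CuSO4, FeCl3 or ZnCl2 (each 20 μmol/L final). UV-Vis absorption spectra were then recorded from 200 to 500 nm.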
Series [3] deals with T1, AChE. Kind of series: Kinetic characterization of AChE inhibition. Format: biochemical, Electric Eel. As to conditions: Lineweaver–Burk plots. In a few lines: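 Acetylthiocholine hydrolysis by AChE was measured at six substrate concentrations in 0.1 mol/L KH2PO4/K2HPO4 buffer, pH 8.0, with DTNB. Test compound was pre-incubated with the enzyme for 15 min at 37 °C before substrate was added. Absorbance was read at 412 nm, and a parallel no-inhibitor control was run.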

T1 sequence (O42275 24-633): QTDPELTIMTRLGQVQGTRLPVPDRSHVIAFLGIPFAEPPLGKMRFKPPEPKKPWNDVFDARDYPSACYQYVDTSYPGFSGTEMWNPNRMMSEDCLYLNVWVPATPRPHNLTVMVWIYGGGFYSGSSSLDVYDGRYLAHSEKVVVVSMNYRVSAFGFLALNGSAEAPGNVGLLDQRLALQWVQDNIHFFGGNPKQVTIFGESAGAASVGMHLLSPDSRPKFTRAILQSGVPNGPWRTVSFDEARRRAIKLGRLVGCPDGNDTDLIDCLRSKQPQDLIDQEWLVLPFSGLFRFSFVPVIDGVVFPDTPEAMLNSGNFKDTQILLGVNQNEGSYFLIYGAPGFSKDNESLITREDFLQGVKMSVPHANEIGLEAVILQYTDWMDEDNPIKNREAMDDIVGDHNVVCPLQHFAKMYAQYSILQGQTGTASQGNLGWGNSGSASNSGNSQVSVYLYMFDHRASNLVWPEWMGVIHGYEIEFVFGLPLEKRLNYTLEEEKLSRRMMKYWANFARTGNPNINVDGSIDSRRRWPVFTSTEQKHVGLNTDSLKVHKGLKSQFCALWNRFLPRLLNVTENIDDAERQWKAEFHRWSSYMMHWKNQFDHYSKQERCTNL

With `Cl.NCCCCNC(=O)COc1cc(O)c2c(=O)c(-c3ccc(O)cc3)coc2c1` [Compound 4d, N-(4-aminobutyl)-2-(5-hydroxy-3-(4-hydroxyphenyl)-4-oxo-4H-chromen-7-yloxy)acetamide hydrochloride], the inhibition at 50 µM on AChE [1] stood at 34.5 ± 2.76%; on BChE, 9.02 ± 0.23%. Besides, the “Inhibition ratios for HepG-2 cell viability” value in the series with HepG-2 cells is given as 1.17%.

As to `O=c1c(-c2ccc(O)cc2)coc2cc(O)cc(O)c12` [Genistein, reference compound], the IC50 against AChE [1] and on BChE was above 100 µM in each case. Further, the inhibition at 100 µM at AChE [1] (read-out: Inhibition of AChE activity) was below 50%.

With `Cl.O=C(COc1cc(O)c2c(=O)c(-c3ccc(O)cc3)coc2c1)NCCCCN1CCNCC1` [Compound 4e, 2-(5-hydroxy-3-(4-hydroxyphenyl)-4-oxo-4H-chromen-7-yloxy)-N-(4-(piperazin-1-yl)butyl)acetamide hydrochloride], the inhibition at 50 µM was 19.3 ± 1.87% on AChE [1] and 11.7 ± 0.82% on BChE. The “Inhibition ratios for HepG-2 cell viability” value in the series with HepG-2 cells came out at 8.51%.

`CCCCNC(=O)COc1cc(O)c2c(=O)c(-c3ccc(O)cc3)coc2c1` [Compound 4a, N-butyl-2-(5-hydroxy-3-(4-hydroxyphenyl)-4-oxo-4H-chromen-7-yloxy)acetamide]: the figures for the inhibition at 50 µM at AChE [1] and at BChE were 7.88 ± 3.58% and 1.19 ± 0.59%, respectively. Besides, in the series on HepG-2 cells, the “Inhibition ratios for HepG-2 cell viability” value was determined as 6.40%.

`Cl.NCCCNCCCNC(=O)COc1cc(O)c2c(=O)c(-c3ccc(O)cc3)coc2c1` [Compound 4f, N-(3-(3-aminopropylamino)propyl)-2-(5-hydroxy-3-(4-hydroxyphenyl)-4-oxo-4H-chromen-7-yloxy)acetamide hydrochloride]: the inhibition at 50 µM came to 10.2 ± 0.44% on AChE [1] and 9.52 ± 1.48% at BChE. Also, the “Inhibition ratios for HepG-2 cell viability” value with HepG-2 cells is reported as 11.74%.

`CN(C)CCNC(=O)COc1cc(O)c2c(=O)c(-c3ccc(O)cc3)coc2c1.Cl` [Compound 4b, N-(2-(dimethylamino)ethyl)-2-(5-hydroxy-3-(4-hydroxyphenyl)-4-oxo-4H-chromen-7-yloxy)acetamide hydrochloride]: at AChE [1], half-maximal inhibition (IC50) was put at 2.75 ± 0.28 µM and the inhibition at 50 µM was determined as 90.4 ± 1.23%. For the same compound, in series [2], the “Metal-chelating ability (overall)” value is “potent metal-chelating ability”. Moreover, in series [2] (20 μmol/L compound, 20 μmol/L Cu^2+, in water), the “Chelation of Cu^2+ (UV-Vis spectrum change)” value is “poor chelating ability”. Further, on BChE, the IC50 is above 50 µM and the inhibition at 50 µM was determined as 26.1 ± 2.52%. Besides, at AChE [3], the “Inhibition type of AChE” value is listed as “mixed-type inhibition”. In the series on HepG-2 cells, the “Effect on HepG-2 cell viability (in words)” value is given as “no obvious effect on cell viability” and the “Inhibition ratios for HepG-2 cell viability” value is 1.53%.

As to `Cl.NCCCCNCCCCNC(=O)COc1cc(O)c2c(=O)c(-c3ccc(O)cc3)coc2c1` [Compound 4h, N-(4-(4-aminobutylamino)butyl)-2-(5-hydroxy-3-(4-hydroxyphenyl)-4-oxo-4H-chromen-7-yloxy)acetamide hydrochloride], on AChE [1], the half-maximal inhibitory concentration (IC50) was found to be 46.6 ± 3.87 µM and the inhibition at 50 µM was 51 ± 0.55%. Besides, at BChE, the IC50 was above 50 µM and the inhibition at 50 µM came out at 39.2%. In addition, the “Inhibition ratios for BChE” value at BChE (50 μmol/L compound, mean±SEM of two experiments, BChE from equine serum) is given as 39.20±5.64%. In addition, in the series with HepG-2 cells, the “Effect on HepG-2 cell viability (in words)” value is “no obvious effect on cell viability” and the “Inhibition ratios for HepG-2 cell viability” value is given as 16.30%.

Take `Nc1c2c(nc3ccccc13)CCCC2` [Tacrine, reference compound]: in the series on HepG-2 cells, the “Inhibition ratios for HepG-2 cell viability” value was determined as 57.35%.

On to `Cl.NCCCNC(=O)COc1cc(O)c2c(=O)c(-c3ccc(O)cc3)coc2c1` [Compound 4c, N-(3-aminopropyl)-2-(5-hydroxy-3-(4-hydroxyphenyl)-4-oxo-4H-chromen-7-yloxy)acetamide hydrochloride], for which the figures for the inhibition at 50 µM on AChE [1] and on BChE were 37 ± 2.07% and 13.8 ± 1.05%, respectively. The “Inhibition ratios for HepG-2 cell viability” value in the series on HepG-2 cells was 14.57%.

For `Cl.NCCCNCCCCNC(=O)COc1cc(O)c2c(=O)c(-c3ccc(O)cc3)coc2c1` [Compound 4g, N-(4-(3-aminopropylamino)butyl)-2-(5-hydroxy-3-(4-hydroxyphenyl)-4-oxo-4H-chromen-7-yloxy)acetamide hydrochloride], the inhibition at 50 µM was 16.5 ± 1.36% at AChE [1] and 17.9 ± 2.83% on BChE. For the same compound, the “Inhibition ratios for HepG-2 cell viability” value in the series with HepG-2 cells is reported as 16.72%.

One may read the IC50 as the point on the concentration scale where inhibition reaches its midpoint. High values mean a need for much substance, low ones inhibition by little substance.

For the origin of these results see article PMC4629212 (Acta Pharmaceutica Sinica. B, 2015).
